Active and inactive are the calls of the source. The rule behind the calls is not given here.
Assays:
MDA-MB-231 [1] = assay: Cytotoxicity against human MDA-MB-231 cells assessed as reduction in cell viability after 48 hrs by SRB assay; format: functional, cell-based; conditions: MDA-MB-231, 48 h
Method in brief: (§1)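 Cells exposed to compounds for 48 h; growth inhibition and cytotoxicity read by sulforhodamine B staining. Concentration-response curves fit by four-parameter non-linear regression; IC50 is the concentration giving 50% reduction in cell density versus DMSO vehicle. Cells grown at 37 °C, 5% CO2 (Hs578T in DMEM with 10% FBS and 50 µg/mL gentamicin).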

[2] = Selectivity index, ratio of IC50 for human MDA-MB-231 cells to IC50 for human BT-549 cells; format: functional
[3] = Inhibition of porcine cerebral cortex Na+/K+-ATPase after 15 mins by ADP-Glo reagent based assay; set-up: species or system Sus scrofa
Hs-578T = assay: Cytotoxicity against human Hs-578T cells assessed as reduction in cell viability after 48 hrs by SRB assay; format: functional, cell-based; method in brief: as §1
BT-549 [4] = assay: Cytotoxicity against human BT-549 cells assessed as reduction in cell viability after 48 hrs by SRB assay; format: functional, cell-based; conditions: BT-549, 48 h; method in brief: as §1
[5] = Induction of intracellular Ca2+ concentration in human BT-549 cells at 150 nM after 2 hrs by Cal520-AM dye-based fluorescence assay relative to control; format: functional
Method in brief: (§2)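 BT-549 and MDA-MB-231 cells in 96-well optical plates at 60–80% confluency, loaded with 2.5 µM Cal-520 AM and 0.2% Pluronic F-127 for 30 min at 37 °C. Same field imaged at 4× at T0 and 2 h after 150 nM compound. Per-cell corrected total fluorescence normalized to T0; two-way ANOVA with Bonferroni test, n = 291–531 cells.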

BT-549 [6] = assay: Induction of intracellular Ca2+ concentration in human BT-549 cells at 150 to 500 nM after 3 hrs by Cal520-AM dye-based fluorescence assay; format: functional, cell-based; conditions: dose nM 150-500, time 3.0 hrs
Method in brief: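 BT-549 cells on coverslips at 60–80% confluency, loaded with 2.5 µM Cal-520 AM plus 0.2% Pluronic F-127 for 30 min at 37 °C, then washed. Imaged at 20× at T0 and 3 h after 150 or 500 nM compound, multiple fields. Per-cell corrected total fluorescence normalized to T0, versus DMSO; two-way ANOVA with Dunnett's test, n = 102–242 cells.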

MDA-MB-231 [7] = assay: Induction of intracellular Ca2+ concentration in human MDA-MB-231 cells at 150 nM after 2 hrs by Cal520-AM dye-based fluorescence assay; format: functional, cell-based; method in brief: as §2
HCC70 = assay: Cytotoxicity against human HCC70 cells assessed as reduction in cell viability after 48 hrs by SRB assay; format: functional, cell-based; conditions: HCC70, 48 h; method in brief: as §1
SUM185PE = assay: Cytotoxicity against human SUM185PE cells assessed as reduction in cell viability after 48 hrs by SRB assay; format: functional, cell-based
Method in brief: (§3)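 Cells grown at 37 °C in humidified 5% CO2 and exposed to compounds for 48 h. Antiproliferative and cytotoxic effects read by sulforhodamine B staining of cell density. Concentration-response curves fit by four-parameter non-linear regression. IC50 taken as the concentration giving 50% reduction in cell density relative to DMSO vehicle.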

MDA-MB-453 = assay: Cytotoxicity against human MDA-MB-453 cells assessed as reduction in cell viability after 48 hrs by SRB assay; format: functional, cell-based; conditions: MDA-MB-453, 48 h; method in brief: as §3
CAL-51 = assay: Cytotoxicity against human CAL-51 cells assessed as reduction in cell viability after 48 hrs by SRB assay; format: functional, cell-based; conditions: CAL-51, 48 h; method in brief: as §1
HCC1806 = assay: Cytotoxicity against human HCC1806 cells assessed as reduction in cell viability after 48 hrs by SRB assay; format: functional, cell-based; conditions: HCC1806, 48 h; method in brief: as §1
MDA-MB-468 = assay: Cytotoxicity against human MDA-MB-468 cells assessed as reduction in cell viability after 48 hrs by SRB assay; format: functional, cell-based; conditions: MDA-MB-468, 48 h; method in brief: as §1
HCC1937 = assay: Cytotoxicity against human HCC1937 cells assessed as reduction in cell viability after 48 hrs by SRB assay; format: functional, cell-based; conditions: HCC1937, 48 h; method in brief: as §1

Structure (SMILES) | IC50 (MDA-MB-231 [1]) [µM] | Ratio IC50 [2] | EC50 [3] [µM] | IC50 (Hs-578T) [µM] | IC50 (BT-549 [4]) [µM] | fold change (FC) [5] | Activity (BT-549 [6]) | Activity (MDA-MB-231 [7]) | IC50 (HCC70) [µM] | IC50 (SUM185PE) [µM] | IC50 (MDA-MB-453) [µM] | IC50 (CAL-51) [µM] | IC50 (HCC1806) [µM] | IC50 (MDA-MB-468) [µM] | IC50 (HCC1937) [µM]
C[C@]12CC[C@H](O)C[C@@H]1CC[C@@H]1[C@@H]2CC[C@]2(C)[C@@H](C3=CC(=O)OC3)CC[C@]12O | > 30 | >8 | 2.1 | 3.6 | 3.9 | – | – | – | – | – | – | – | – | – | –
C[C@H]1O[C@H]2O[C@@H]3C[C@@H]4CC[C@@H]5[C@H](CC[C@]6(C)[C@@H](C7=CC(=O)OC7)CC[C@]56O)[C@@]4(C=O)C[C@H]3O[C@@]2(O)[C@H](O)[C@@H]1O | 0.63 | 13 | 0.3 | 0.12 | 0.049 | – | – | – | – | – | – | – | – | – | –
C[C@H]1O[C@@H](O[C@@H]2C[C@@H]3CC[C@@H]4[C@H](CC[C@]5(C)[C@@H](C6=CC(=O)OC6)CC[C@]45O)[C@@]3(C=O)C[C@H]2O)[C@H](O)[C@H](O)[C@@H]1O | 10 | 7 | 2.5 | 3.9 | 1.4 | – | – | – | – | – | – | – | – | – | –
C[C@H]1O[C@@H](O[C@H]2CC[C@@]3(CO)[C@@H](CC[C@@H]4[C@@H]3CC[C@]3(C)[C@@H](C5=CC(=O)OC5)CC[C@]43O)C2)[C@H](O)[C@H](O)[C@@H]1O | 1.25 | 10 | 0.5 | 0.38 | 0.121 | – | – | – | – | – | – | – | – | – | –
C[C@H]1O[C@@H](O[C@H]2CC[C@@]3(CO)[C@@H](CC[C@@H]4[C@@H]3CC[C@]3(C)[C@@H](C5=CC(=O)OC5)CC[C@]43O)C2)[C@H](O)[C@H](O)[C@@H]1O[C@@H]1O[C@H](CO)[C@@H](O)[C@H](O)[C@H]1O | 0.98 | 14 | 0.6 | 0.3 | 0.07 | – | – | – | – | – | – | – | – | – | –
C[C@@H]1C[C@H](O)[C@]2(O)O[C@@H]3C[C@@]4(C=O)[C@@H](CC[C@@H]5[C@@H]4CC[C@]4(C)[C@@H](C6=CC(=O)OC6)CC[C@]54O)C[C@H]3O[C@@H]2O1 [CALOTROPIN] | 0.44 | 15 | 0.36 | 0.06 | 0.03 | 2 | Active | Active | – | – | – | – | – | – | –
C[C@]12CC[C@H]3[C@@H](CC[C@H]4C[C@@H](O)CC[C@@]43CO)[C@@]1(O)CC[C@@H]2C1=CC(=O)OC1 [COROGLAUCIGENIN] | 20 | 9 | 1.1 | 1.8 | 2.3 | – | – | – | – | – | – | – | – | – | –
C[C@]12CC[C@H](O[C@@H]3O[C@H](CO)[C@@H](O)[C@H](O)[C@H]3O)C[C@@H]1CC[C@@H]1[C@@H]2CC[C@]2(C)[C@@H](C3=CC(=O)OC3)CC[C@]12O [DESGLUCOUZARIN] | 10 | 6 | 1.1 | 1.57 | 1.8 | – | – | – | – | – | – | – | – | – | –
C[C@H]1O[C@@H](O[C@H]2[C@@H](O)C[C@H](O[C@H]3[C@@H](O)C[C@H](O[C@H]4CC[C@@]5(C)[C@H](CC[C@@H]6[C@@H]5C[C@@H](O)[C@]5(C)[C@@H](C7=CC(=O)OC7)CC[C@]65O)C4)O[C@@H]3C)O[C@@H]2C)C[C@H](O)[C@@H]1O [DIGOXIN] | 0.48 | – | – | 0.069 | 0.051 | – | – | – | 0.64 | 0.28 | 0.23 | 0.13 | 0.28 | 0.23 | 0.55
C[C@@H]1C[C@@]2(N=CCS2)[C@]2(O)O[C@@H]3C[C@@]4(C=O)[C@@H](CC[C@@H]5[C@@H]4CC[C@]4(C)[C@@H](C6=CC(=O)OC6)CC[C@]54O)C[C@H]3O[C@@H]2O1 [USCHARIN] | 0.102 | 7 | 0.91 | 0.034 | 0.0146 | – | – | – | – | – | – | – | – | – | –

Reference: ChEMBL document CHEMBL4665698, “Triple-Negative Breast Cancer Cells Exhibit Differential Sensitivity to Cardenolides from Calotropis gigantea” (J Nat Prod, 2020)
